Source: PubChem
An excerpt weighted towards active compounds, which were near 5.1% of everything screened.
STAT3 activator – IL-6 driven STAT3 reporter potentiators, primary screen, U3A cells, luciferase, luminescence, MLSCN library | IL-6 STAT3-luciferase reporter; 100% = signal with IL-6 EC80 alone | hit rate 0.91% among 190,000 | AID 871, 2007 | activation (% of control), % at 5.6 µM;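 active means activation above the screen-wide mean of compound activation plus 3 SD, cut at about 130% in these data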;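 further: 0% = background luminescence of wells with medium and substrate only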
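System – human U3A cells carrying STAT3-luciferase construct · Probe or stimulus – Interleukin-6, 33 ng/mL · Schedule – compound 1 h, then IL-6 6 h at 37 °C · Signal – luminescence from STAT3-driven luciferase reporter · Evaluation – percent of IL-6-only median luminescence · Benchmarks – IL-6-only high control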
STAT3 inh-1 – IL-6 driven STAT3 reporter inhibitors, primary screen, U3A cells, luciferase, luminescence, MLSCN library. IL-6 STAT3-luciferase reporter; host cell line lacks STAT1. inhibition, % at 5.5 µM. hit rate 0.89% among 190,000;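 active means inhibition above the mean inhibition across all screened compounds plus 3 SD, cut at about 44% in these data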;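 further: 0% = DMSO only wells and 100% = 100 µM nifuroxazide control wells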
STAT1 inh – STAT1 signaling inhibitors, primary screen, cell-based, HTS, luciferase reporter. AID 920, 2007. hit rate 0.35% among 200,000. inhibition, % at 5.5 µM. NIH 3T3 STAT1-luciferase reporter, IFN-gamma, luminescence;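 active means inhibition above a set limit, the mean inhibition across all tested compounds plus 3 SD, cut at about 34% in these data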;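 further: 0% = IFN-gamma with DMSO and 100% = IFN-gamma with 300 µM nifuroxazide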
NF-kB expr up – activators of NF-kB expression in neurons, primary screen, cell-based, HTS; human neuronal cells, NF-kB reporter expression; hits give high values; hit rate 1.6% among 190,000; fold change at 12.5 µM; AID 1239, 2008; in the data active means fold change above about 3.3
STAT1 act – STAT1 signaling activators, primary screen, cell-based, HTS, luciferase reporter; activation (% of control), % at 5.5 µM; NIH 3T3 STAT1-luciferase reporter, IFN-gamma, luminescence; 100% = IFN-gamma alone, no compound; hit rate 2.6% among 200,000;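 active means activation above the screen-wide mean activation plus 3 SD, cut at about 130% in these data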;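 further: raw ratio to IFN-gamma control signal so 100% means no change and 0% no light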
APP 5'UTR act – activators of APP 5'UTR luciferase reporter, primary screen, SH-SY5Y cells | SH-SY5Y APP 5'UTR luciferase reporter, luminescence; zero percent = DMSO vehicle wells | activation, % at 2 µM | hit rate 1% among 190,000;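 active means activation above a set limit, based on mean plus 3 SD of controls, cut at about 140% in these data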
STAT3 inh-2 – STAT3 reporter inhibitors, retest of hits, confirmation, U3A cells, luciferase, luminescence. IL-6 STAT3 luciferase reporter; cell line lacks STAT1. shares compounds with STAT3 inh-1. inhibition, % at 5.7 µM. hit rate 45% among 1,200;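 active means inhibition above the hit cutoff computed for the primary STAT3 screen, cut at about 44% in these data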;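 further: 0% = IL-6 plus DMSO and 100% = IL-6 plus nifuroxazide control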
NFkB inh 2 – NF-kB reporter inhibitors in human cells, confirmation, counter-screen for STAT3 inhibitor project, cell-based, HEK293T, luciferase, TNF-alpha stimulus | shares compounds with STAT3 inh-1 | TNF-alpha induced | inhibition, % at 5.7 µM | AID 1308, 2008 | hit rate 36% among 1,200;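 active means inhibition above the mean of solvent-only control wells plus 3 SD, cutoff set per campaign, cut at about 13% in these data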;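 further: 0% = TNF-alpha with DMSO and 100% = TNF-alpha with MG high control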
STAT1 inh 2 – STAT1 reporter inhibitors, IFN-gamma induced, confirmation, counter-screen for STAT3 inhibitor project, cell-based, NIH 3T3, luciferase luminescence. shares compounds with STAT3 inh-1. NIH 3T3 STAT1-luciferase reporter. inhibition, % at 5.7 µM. hit rate 27% among 1,200. AID 1317, 2008;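 active means inhibition above the mean plus 3 SD of solvent-only control wells, limit set per screening run, cut at about 16% in these data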;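 further: 0% = DMSO with IFN-gamma and 100% = nifuroxazide control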
Numbers without * were called inactive; . = no result given.

SMILES | STAT3 activator | STAT3 inh-1 | STAT1 inh | NF-kB expr up | STAT1 act | APP 5'UTR act | STAT3 inh-2 | NFkB inh 2 | STAT1 inh 2
O=C(Nc1ccc(S(=O)(=O)N2CCN(Cc3ccccc3)CC2)cc1)c1cnccn1 | 35.6 | 82.0* | 21.1 | 0.98 | 80.8 | -7.7 | 74.6* | 25.1* | 22.6*
O=C(Nc1cccc(Br)c1)c1ccc(Cl)c(S(=O)(=O)N2CCOCC2)c1 | 40.2 | 72.9* | 11.8 | 0.6 | 88.6 | 0.2 | 65.9* | 15.4* | 13.3
CCN(CC)S(=O)(=O)c1cc(C(=O)Nc2ccncc2)ccc1Cl | 57.4 | 56.0* | 22.3 | 0.67 | 79.7 | -0.7 | 33.5 | 11.5 | 17.0*
Nc1nn(-c2cccc(F)n2)cc1-c1ccc(Cl)cc1 | 53.2 | 58.5* | 18.6 | 11.9* | 82.7 | 251.2* | 14.0 | -25.4 | -138.3
COc1ccc(C(=O)CSc2nnc(Cn3cnc4ccccc43)o2)cc1 | 42.4 | 73.3* | 10.3 | 0.69 | 90.6 | 11.3 | 48.7* | 14.4* | 2.4
CCc1nnc(NC(=O)c2ccc(OC)cc2)s1 | 54.5 | 57.3* | 9.8 | 4.01* | 89.4 | 128.7 | 32.5 | -15.5 | -55.7
Cn1c(C(=O)N2CCN(c3nc4ccccc4s3)CC2)cc2sccc21 | 82.2 | 29.0 | 1.5 | 1.1 | 98.6 | -1.4 | . | . | .
COc1ccc(-c2noc(-c3ccc(Cl)cc3[N+](=O)[O-])n2)cc1OC | 95.0 | 4.0 | -3.4 | 1.92 | 103.0 | 42.1 | . | . | .
CC1=NC(=O)C(N=Nc2cccc(C(=O)O)c2)N1c1ccccc1 (stereo unspecified) | 45.5 | 64.9* | 28.8 | 9.47* | 73.5 | 86.6 | 41.4 | 17.9* | -30.2
COc1cc(SC)ccc1C(=O)Nc1ccc2c(c1)OCCO2 | 59.2 | 53.7* | -33.6 | 4.61* | 130.5* | 155.0* | 5.5 | -35.6 | -156.3
O=C(Nc1ccccc1)Nc1ccc(C(=O)N2CCCC2)cc1 | 64.1 | 44.9* | 30.1 | 3.14 | 71.1 | 185.9* | 23.3 | -6.9 | -24.2
Cc1ccc(C(=O)/C=C/Nc2ccc3c(c2)OCO3)cc1 | 54.5 | 56.3* | -28.1 | 5.95* | 131.9* | 95.1 | 1.5 | -26.7 | -142.2
CCOC(=O)CCNCc1ccc(F)cc1 | 104.5 | -2.9 | -2.8 | 1.17 | 103.2 | 17.9 | . | . | .
NC(=S)NNc1c(F)c(F)c(F)c(F)c1F | 82.1 | 27.0 | 7.1 | 1.18 | 92.1 | -17.8 | . | . | .
Cc1cc(C)n2c(SCC(=O)NC3CCCCC3)nnc2n1 | 88.7 | 19.7 | -11.9 | 1.42 | 109.0 | 1.5 | . | . | .
O=C(Cc1coc2ccc3ccccc3c12)N1CCc2ccccc21 | 85.1 | 21.1 | 6.8 | 1.02 | 93.8 | 11.3 | . | . | .
COc1ccc(-c2c(-c3ccc(O)cc3O)n[nH]c2C)cc1OC | 99.7 | -2.7 | -2.6 | 1.14 | 102.4 | -2.1 | . | . | .
Cc1sc2ncnc(NCC3COc4ccccc4O3)c2c1C (stereo unspecified) | 36.2 | 74.1* | 26.8 | 0.48 | 75.7 | -7.6 | 83.4* | 32.0* | 23.1*
O=C(Nc1ccc(Cl)c(S(=O)(=O)N2CCOCC2)c1)c1ccc(OCC2CCCO2)cc1 (stereo unspecified) | 57.9 | 54.3* | 26.1 | 0.99 | 73.6 | -0.2 | 61.0* | 21.6* | 8.9
O=C(Nc1ccc2c(c1)OCCO2)c1ccccc1F | 56.9 | 52.3* | -23.6 | 5.15* | 121.9 | 145.6* | 16.9 | -23.0 | -71.3
O=C(Nc1ccc(-c2cn3ccsc3n2)cc1)c1ccc(F)c(S(=O)(=O)N2CCOCC2)c1 | 66.5 | 44.8* | 7.4 | 0.37 | 93.2 | 12.0 | 35.1 | 1.1 | 1.1
CCCCCCCOc1ccc(-c2ccc(C#N)cn2)cc1 | 99.0 | -1.4 | -8.6 | 1.11 | 107.6 | 6.0 | . | . | .
Clc1ccc(N/N=C/c2ccncc2)cc1Cl | 82.2 | 23.0 | -26.9 | 1.66 | 124.3 | 76.0 | . | . | .
NC(=O)C1CCN(c2ccc(S(=O)(=O)N3CCC(Cc4ccccc4)CC3)cn2)CC1 | 48.5 | 64.0* | 20.4 | 0.89 | 80.6 | -5.2 | 55.2* | 9.2 | 8.2
Cc1cc(F)ccc1S(=O)(=O)N1CCCOC1CNC(=O)C(=O)NCc1ccco1 (stereo unspecified) | 99.1 | -1.4 | 8.1 | 1.03 | 94.5 | -3.1 | . | . | .
SMILES | STAT3 activator | STAT3 inh-1 | STAT1 inh | NF-kB expr up | STAT1 act | APP 5'UTR act | STAT3 inh-2 | NFkB inh 2 | STAT1 inh 2
COCCCn1c(SCc2nnc(-c3ccccc3)o2)nc2sc3c(c2c1=O)CCC3 | 103.8 | 5.9 | 0.5 | 1.18 | 99.6 | -15.9 | . | . | .
Cc1ccc(NC(=S)N/N=C2\CCCCC2C)cc1 (stereo unspecified) | 102.9 | -4.0 | -7.4 | 1.08 | 107.1 | 31.1 | . | . | .
C=CC[n+]1c(-c2ccc(C)cc2)csc1Nc1ccc(NC(C)=O)cc1 | 49.9 | 62.7* | 32.7 | 0.56 | 69.5 | -50.2 | 51.5* | 17.9* | 15.3
Cc1sc2ncnc(N3CCN(CCOc4ccc(Cl)cc4)CC3)c2c1C | 37.1 | 76.3* | 21.7 | 1.13 | 79.9 | -3.1 | 76.9* | 24.7* | 19.6*
O=C(Nc1ccccc1C(=O)O)c1ccc2ccccc2n1 | 117.7 | -11.3 | 0.3 | 1.82 | 99.8 | 23.3 | . | . | .
COc1cccc(C(=O)Nc2cccc(C(C)=O)c2)c1 | 104.3 | -5.0 | -20.7 | 1.69 | 118.2 | 8.8 | . | . | .
COc1cc(/C=C/C(=O)OCC(=O)N2CCc3ccccc3C2)ccc1O | 89.2 | 12.8 | 5.9 | 0.55 | 94.8 | 1.1 | . | . | .
CCc1nnc(NC(=O)Nc2ccccc2OC)s1 | 94.0 | 12.0 | -21.9 | 1.9 | 120.0 | 53.3 | . | . | .
COC(=O)c1sc(S(=O)(=O)NC(C)C(=O)O)c(C(=O)OC)c1C (stereo unspecified) | 105.1 | -3.9 | 5.3 | 1.53 | 94.6 | -8.2 | . | . | .
CCn1c(COc2ccc(=O)n(-c3ccccc3)n2)nnc1SC | 95.0 | 10.4 | 1.7 | 1.16 | 98.3 | 12.0 | . | . | .
CCn1c(/C=C2\C(=O)Nc3ccccc32)nc2ccccc2c1=O | 94.7 | 6.5 | -5.8 | 1.17 | 105.2 | . | . | . | .
O=C(CC(c1ccccc1)c1ccccc1)Nc1ccc(Cl)cn1 | 106.5 | -4.1 | 6.4 | 1.17 | 94.1 | 13.6 | . | . | .
c1ccc(-c2cn3c4c(sc3n2)CCCC4)cc1 | 33.4 | 82.4* | 26.8 | 1.61 | 75.4 | 87.8 | 58.7* | 49.9* | 11.7
